Test system: MS2 coat protein
Assay: apparent Kd, MS2 coat protein; higher = weaker binding; RNA-MaP array; FMN 200 µM where present
In short: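 Each design was made on Illumina sequencing-chip clusters by stalled E. coli RNA polymerase and titrated with SNAP-549-labelled MS2 coat protein from 0.7 or 1.5 nM, doubling to 3 µM, in the absence and then the presence of constant ligand. The buffer was 100 mM Tris-HCl pH 7.5, 80 mM KCl, 4 mM MgCl2, BSA, DTT, yeast tRNA and Tween-20. The apparent Kd is the median of filtered per-cluster fits of binding curves, with green signal normalised to red-channel RNA signal and control-cluster median Fmax.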

[1] = designed as: OFF switch for flavin mononucleotide, no ligand
[2] = ligand present: flavin mononucleotide, designed as: OFF switch for flavin mononucleotide
[3] = designed as: ON switch for flavin mononucleotide, no ligand
[4] = ligand present: flavin mononucleotide, designed as: ON switch for flavin mononucleotide

| Sequence | apparent Kd [1] | apparent Kd [2] | apparent Kd [3] | apparent Kd [4] |
| --- | --- | --- | --- | --- |
| UCAUGUAUGUAGGAUAUCGAUGUCUUCGGACAUCGAGAAGGACGUACAUGAGGAUCACCCAUGUAACUUGCAUG | 17.9 nM | 16.6 nM |  |  |
| GCAUUUGAGCAGGAUAUAGCCUGAACAUAAUGGUUAGAAGGGCUCACAUGAGGAUCACCCAUGUGGUGUCCUAA | 12.8 nM | 36 nM |  |  |
| AAAGGACGAGGAUAUACAUGAGGAUCACCCAUGUAAGAAGCAUAAUAAAAUAACUUAUGUAGAAGGCGUCCAAA | 20.5 nM | 84.4 nM |  |  |
| UGAUCCGCAUCGGCGCACAAGACAUGAGGAUCACCCAUGUACAGAAGGCGAAAAGCGAAGGCGGUCGAGGAUAUGUACCUACGG | 6.92 nM | 15.7 nM |  |  |
| GAGAUCAUCACAGGAUAUGCAUUCCAUAAGUGGGCAGAAGGGUGAGAUUCAAGUGGACAUGAGGAUCACCCAUGUAUACUGCCU |  |  | 33.1 nM | 17.3 nM |
| AGAAAUUAGUGAGGAUAUGCUUAAAUUGUAGUUGCAGAAGGCACGGACCACAAGACAUGAGGAUCACCCAUGUGGUAUUUAGAU | 28.9 nM | 33 nM |  |  |
| AGUCAGAGCAGAGGAUAUAUACAUGAGGAUCACCCAUGUGACUGACUAUGCUAGAAAUAGUAUGUAUAGAAGGCUGCUCUGACA | 188 nM | 466 nM |  |  |
| AAAAUCAAGUCAGGAUAUCGUGCGGUUGGUCGUUACAUGAGGAUCACCCAUGUCUUCCGGUAGCUCGAGAAGGGACGUGAGCCC |  |  | 18.6 nM | 8.33 nM |
| UAUUUAUAAUAUUUUAACAUGAGGAUCACCCAUGUCGCUAGACAGGAUAUAUUUUAUUUUUUUAAGUAGAAGGGUCAUAGAUUU |  |  | 75.1 nM | 96.9 nM |
| AGUAUGAGAGGAUAUACGAAUAAACAUGGAAACAUGAUGGGACAUGAGGAUCACCCAUGUAGAAGGCUCGUACA | 118 nM | 358 nM |  |  |
| GGACAUUUACAGAAGGGCAAGUUUUAUAGUGAAUAUUUAGUUCUGACUUGCAGGAUAUGUUGAACAUGAGGAUCACCCAUGUCC |  |  | 16.4 nM | 10.5 nM |
| CCUCUACAUGAGGAUCACCCAUGUGAGGAUAUCUCGGAGCAGCCACUUAAGGCACUCCAGAGAAGGCACGUGUA | 18 nM | 25.7 nM |  |  |
| UAUAUAUAGUAAGGAUAUGUAAUUAAUUUAUAAACAGAAGGUACUGACAUGAGGAUCACCCAUGUUUUAGUGUGGGCAUGUAGA | 95.3 nM | 155 nM |  |  |
| GGUACUCAAAGAGUACCAAUACGAACAUGAGGAUCACCCAUGUAGGAUAUGCUACUCAAAGAGUAGCAGAAGGACAUGUGCCUC | 418 nM | 38.5 nM |  |  |
| GAGCUAUGAGGAUAUGCAUAUAUACGGUUUCGUGUGGUACUACAUGAGGAUCACCCAUGUAGAAGGCGUGGCUG | 17.7 nM | 15.1 nM |  |  |
| AGGUAACAUGAGGAUCACCCAUGUAAGGUGAACGUAGGAUAUCGAGGAGGUAGGGUAGGCCGAGAAGGACGAGGAG |  |  | 293 nM | 179 nM |
| ACAUGAGGAUCACCCAUGUUGAAUUAGGAUAUUUGACUGCGCAUGAGGUUCUCCCAUGUUCAACCGGAGAAGGGAUUAAUAAUU |  |  | 273 nM | 150 nM |
| CGCUGAGGCGAGAAGGCACAAGAGUGGUGGCGGACAUGAGGAUCACCCAUGUGAGGAUAUCGCACUUGGCGGUGCCUAAAACUA | 344 nM | 39 nM |  |  |
| UUUAUUUUUACAGGAUAUCAUCUAUAUAACUCAUGCACAUGUUUACAUGAGGAUCACCCAUGUUUUGAGAAGGGUAAUGAAACA |  |  | 440 nM | 228 nM |
| CGUCAUUACUCAGGAUAUGCAUCAUACUUGAGGGCAGAAGGGAGUACAUGAGGAUCACCCAUGUACUAUGGGUGCCUAAGAGGU | 18.7 nM | 101 nM |  |  |
| CAGUUUUGAGGAUAUCCAUCCUCCUACAUGAGGAUCACCCAUGUUUCCCUCUGGGUUUUCGGAGAAGGCAGUUAUU | 326 nM | 283 nM |  |  |

From the EternaBench riboswitch data
